Assay results as given in ChEMBL document CHEMBL1152662, “Synthesis and biological evaluation of novel 2-(substituted phenylaminocarbonylmethylthio)-6-(2,6-dichlorobenzyl)-pyrimidin-4(3H)-ones as potent HIV-1 NNRTIs” (Bioorg Med Chem, 2009).

How the values were obtained:
[1] = system: Human immunodeficiency virus 1; assay: Antiviral activity against HIV1 3B infected in human MT4 cells assessed as inhibition of virus-induced cytopathic effect after 5 days by MTT assay; assay type: functional, organism-based; conditions: Human immunodeficiency virus 1, 3B, MT4, 120 h
Summary of the method: (§1)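 Compounds added at start in triplicate wells (stocks at 10× final) as serial fivefold dilutions; MT-4 cells at 6 × 10⁵ cells/mL infected with HIV-1 IIIB or HIV-2 ROD. Viability read by MTT 5 days post-infection at 540 and 690 nm, median OD of three wells. EC50 is the concentration giving 50% protection against virus-induced cytotoxicity.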

[2] = Cytotoxicity against mock-infected human MT4 cells after 5 days by MTT assay; assay type: cell-based
Summary of the method: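 Mock-infected MT-4 cells (6 × 10⁵ cells/mL) exposed in triplicate to serial fivefold dilutions, added at start from stocks at 10× final concentration. Viability measured by MTT after 5 days, absorbance at 540 and 690 nm, median OD of three wells. CC50 is the concentration lowering OD540 of mock-infected control by 50%.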

[3] = system: Human immunodeficiency virus 2; assay: Antiviral activity against HIV2 ROD infected in human MT4 cells assessed as inhibition of virus-induced cytopathic effect after 5 days by MTT assay; assay type: functional, organism-based; conditions: Human immunodeficiency virus 2, ISOLATE ROD, MT4, 120 h; summary of the method: as §1
[4] = Selectivity index, ratio of CC50 for mock-infected human MT4 cells to EC50 for HIV1 3B infected in human MT4 cells; assay type: toxicity, cell-based; conditions: read-out: Ratio CC50/EC50
Summary of the method: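 Selectivity index calculated as CC50 over EC50, both from 5-day MTT viability readings in MT-4 cells, mock-infected or HIV-1 IIIB-infected, run in parallel triplicate wells.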

| Compound | EC50 [1] | CC50 at 120 h [2] | EC50 [3] | selectivity ratio [4] |
| --- | --- | --- | --- | --- |
| O=C(CSc1nc(Cc2c(Cl)cccc2Cl)cc(=O)[nH]1)Nc1ccc(F)c(Cl)c1 | > 264 µM | > 264 µM | > 264 µM | < 1 |
| COc1ccc(NC(=O)CSc2nc(Cc3c(Cl)cccc3Cl)cc(=O)[nH]2)cc1 | 0.92 µM | 25.5 µM | > 25.2 µM | 28 |
| O=C(CSc1nc(Cc2c(Cl)cccc2Cl)cc(=O)[nH]1)Nc1ccc(Cl)c(Cl)c1 | ≥ 84.6 µM | 19.6 µM | > 19.6 µM |  |
| COc1ccc(NC(=O)CSc2nc(Cc3c(Cl)cccc3Cl)cc(=O)[nH]2)cc1OC | 4.48 µM | 166 µM | > 166 µM | 28 |
| O=C(CSc1nc(Cc2c(Cl)cccc2Cl)cc(=O)[nH]1)Nc1ccc([N+](=O)[O-])cc1 | 2.07 µM | > 269 µM | > 269 µM | > 130 |
| O=C(CSc1nc(Cc2c(Cl)cccc2Cl)cc(=O)[nH]1)Nc1ccc(F)c(F)c1 | > 274 µM | > 274 µM | > 274 µM | ≥ 1 |
| O=C(CSc1nc(Cc2c(Cl)cccc2Cl)cc(=O)[nH]1)Nc1ccc(Cl)cc1 | 0.95 µM | 24.8 µM | > 24.8 µM | 23 |
| Cc1c(Cc2c(Cl)cccc2Cl)nc(SCC(=O)Nc2ccc(Cl)cc2)[nH]c1=O | 0.32 µM | > 267 µM | > 267 µM | > 836 |
| O=C(CSc1nc(Cc2c(Cl)cccc2Cl)cc(=O)[nH]1)Nc1ccc(Br)cc1 | 0.74 µM | 22.8 µM | > 22.8 µM | 31 |
| Cc1c(Cc2c(Cl)cccc2Cl)nc(SCC(=O)Nc2ccc([N+](=O)[O-])cc2)[nH]c1=O | 0.99 µM | > 261 µM | ≥ 45.8 µM | > 264 |
| Cc1ccc(NC(=O)CSc2nc(Cc3c(Cl)cccc3Cl)cc(=O)[nH]2)cc1 | 0.88 µM | ≥ 47.4 µM | > 47.4 µM | ≥ 54 |
| Cc1c(Cc2c(Cl)cccc2Cl)nc(SCC(=O)Nc2ccc(F)c(F)c2)[nH]c1=O | 0.69 µM | > 266 µM | > 266 µM | > 387 |
| Cc1c(Cc2c(Cl)cccc2Cl)nc(SCC(=O)Nc2ccc(Cl)c(Cl)c2)[nH]c1=O | ≥ 2.82 µM | > 248 µM | > 248 µM | ≥ 88 |
| Cc1c(Cc2c(Cl)cccc2Cl)nc(SCC(=O)Nc2ccc(Br)cc2)[nH]c1=O | 0.18 µM | > 244 µM | > 244 µM | > 1330 |
| Cc1c(Cc2c(Cl)cccc2Cl)nc(SCC(=O)Nc2ccc(F)c(Cl)c2)[nH]c1=O | ≥ 41.1 µM | > 257 µM | > 257 µM | ≥ 1 |
| COc1ccc(NC(=O)CSc2nc(Cc3c(Cl)cccc3Cl)c(C)c(=O)[nH]2)cc1 | 2.74 µM | 10.8 µM | > 10.8 µM | 4 |
| COc1ccc(NC(=O)CSc2nc(Cc3c(Cl)cccc3Cl)c(C)c(=O)[nH]2)cc1OC | 1.45 µM | > 253 µM | > 253 µM | > 175 |
